What was measured:
[1] = tested on: Plasma; assay: Antiplatelet activity in human platelet rich plasma assessed as inhibition of arachidonic acid-induced platelet aggregation; format: functional
Procedure, shortened: (§1)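 PRP was prepared from whole blood of healthy volunteers. Compounds were added to PRP at 10, 20, 50 and 100, with aspirin at 5 as reference and PEG-400 as vehicle control. Aggregation was induced with ADP or arachidonic acid, and IE50 was derived from the concentration series.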

[2] = tested on: Plasma; assay: Antiplatelet activity in human platelet rich plasma assessed as inhibition of ADP-induced platelet aggregation; format: functional; procedure, shortened: as §1

Structure (SMILES)	IE50 [1]	IE50 [2]
CC(C)C/C=C1\OC(=O)c2ccccc21	17.9 µM	204 µM
CC[C@@H]1OC(=O)c2ccccc21	16.9 µM	209 µM
CCC[C@@H]1OC(=O)c2ccccc21	16.9 µM	142 µM
CCCCCCC[C@H]1OC(=O)c2ccccc21	14.7 µM	143 µM
CC(C)CCC1OC(=O)c2ccccc21 (configuration not stated)	15.4 µM	201 µM
CCCCCCC1OC(=O)c2ccccc21 (configuration not stated)	15.8 µM	220 µM
CCCCCCCC1OC(=O)c2ccccc21 (configuration not stated)	16.1 µM	153 µM
CC[C@H]1OC(=O)c2ccccc21	14.1 µM	114 µM
CCCC[C@H]1OC(=O)c2ccccc21	13.2 µM	94.7 µM
CCCCCC/C=C1\OC(=O)c2ccccc21	18 µM	289 µM
CCC1OC(=O)c2ccccc21 (configuration not stated)	15.2 µM	164 µM
CC(C)CC[C@H]1OC(=O)c2ccccc21	14.3 µM	116 µM
CCCCC[C@@H]1OC(=O)c2ccccc21	17.9 µM	203 µM
CCCCCCC[C@@H]1OC(=O)c2ccccc21	18.7 µM	176 µM
CCCC1OC(=O)c2ccccc21 (configuration not stated)	14.9 µM	133 µM
CCCCCC[C@H]1OC(=O)c2ccccc21	14.4 µM	139 µM
CC(C)CC[C@@H]1OC(=O)c2ccccc21	17.2 µM	207 µM
CCCCCC[C@@H]1OC(=O)c2ccccc21	18.5 µM	217 µM
CCCC/C=C1\OC(=O)c2ccccc21	17.6 µM	201 µM
CCCCC/C=C1\OC(=O)c2ccccc21	17.1 µM	243 µM
CCC[C@H]1OC(=O)c2ccccc21	13.8 µM	112 µM
CCCCC[C@H]1OC(=O)c2ccccc21	15.1 µM	178 µM
CCCCCC1OC(=O)c2ccccc21 (configuration not stated)	16.4 µM	180 µM
C/C=C1\OC(=O)c2ccccc21	16 µM	
CC/C=C1\OC(=O)c2ccccc21	16.1 µM	171 µM
CCCC[C@@H]1OC(=O)c2ccccc21 [(3S)-BUTYLPHTHALIDE]	16.1 µM	193 µM
CC(=O)Oc1ccccc1C(=O)O [ASPIRIN]	12.3 µM	118 µM
CCCCC1OC(=O)c2ccccc21 (stereo not drawn) [RAC-3-N-BUTYLPHTHALIDE]	14.5 µM	170 µM
CCC/C=C1\OC(=O)c2ccccc21 [Z-butylidenephthalide]	16.1 µM	204 µM
